Reference: ChEMBL document CHEMBL3352384, “Synthesis and biological activity of new salicylanilide N,N-disubstituted carbamates and thiocarbamates” (Bioorg Med Chem, 2014)
≈ marks a conversion by molar mass, not a printed value.

system: Mycobacterium kansasii; experiment: Antimycobacterial activity against clinical isolate Mycobacterium kansasii 6509/96 assessed as complete growth inhibition after 7 days; type: functional; conditions: 6509/96, 168 h
Procedure, shortened: (§1)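 Dilutions of M. kansasii inoculum were 10-4 for strain 235/80 and 10-5 for clinical isolate 6509/96. MIC was the lowest concentration giving complete growth inhibition, run in quadruplicate and repeated twice.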

SMILES | MIC
Nc1ccc(C(=O)O)c(O)c1 [AMINOSALICYLIC ACID] | 32 µM (≈ 4.9 µg/mL)
O=C(O)CC[N+](=O)[O-] | > 1000 µM
O=C(Nc1ccc(Cl)cc1)c1cc(Cl)ccc1OC(=O)N(c1ccccc1)c1ccccc1 | 32 µM (≈ 15.3 µg/mL)
O=C(Nc1ccc(C(F)(F)F)cc1)c1cc(Cl)ccc1OC(=O)N(c1ccccc1)c1ccccc1 | 125 µM (≈ 63.9 µg/mL)
CN(C)C(=S)Oc1ccccc1C(=O)Nc1ccccc1 | > 1000 µM
O=C(Nc1ccc(C(F)(F)F)cc1)c1cc(Cl)ccc1O | 2 µM (≈ 0.631 µg/mL)
CN(C(=O)Oc1ccc(Cl)cc1C(=O)Nc1ccc(C(F)(F)F)cc1)c1ccccc1 | 125 µM (≈ 56.1 µg/mL)

system: Mycobacterium kansasii; experiment: Antimycobacterial activity against clinical isolate Mycobacterium kansasii 6509/96 assessed as complete growth inhibition after 21 days; type: functional; conditions: 6509/96, 504 h; procedure, shortened: as §1

SMILES | MIC
Nc1ccc(C(=O)O)c(O)c1 [AMINOSALICYLIC ACID] | 500 µM (≈ 76.6 µg/mL)
O=C(O)CC[N+](=O)[O-] | > 1000 µM
O=C(Nc1ccc(Cl)cc1)c1cc(Cl)ccc1OC(=O)N(c1ccccc1)c1ccccc1 | 62.5 µM (≈ 29.8 µg/mL)
O=C(Nc1ccc(C(F)(F)F)cc1)c1cc(Cl)ccc1OC(=O)N(c1ccccc1)c1ccccc1 | 125 µM (≈ 63.9 µg/mL)
CN(C)C(=S)Oc1ccccc1C(=O)Nc1ccccc1 | > 1000 µM
O=C(Nc1ccc(C(F)(F)F)cc1)c1cc(Cl)ccc1O | 4 µM (≈ 1.26 µg/mL)
CN(C(=O)Oc1ccc(Cl)cc1C(=O)Nc1ccc(C(F)(F)F)cc1)c1ccccc1 | 125 µM (≈ 56.1 µg/mL)

system: Mycobacterium tuberculosis; experiment: Antimycobacterial activity against Mycobacterium tuberculosis H37Rv 331/88 assessed as complete growth inhibition after 21 days; type: functional; conditions: H37Rv 331/88, 504 h
Procedure, shortened: (§2)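 M. tuberculosis 331/88 (H37Rv) inoculum diluted 10-3, M. avium 330/88 diluted 10-5. MIC is the lowest concentration giving complete growth inhibition. Isoniazid and p-aminosalicylic acid as references. Quadruplicate, repeated twice.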

SMILES | MIC
Nc1ccc(C(=O)O)c(O)c1 [AMINOSALICYLIC ACID] | 62.5 µM (≈ 9.57 µg/mL)
O=C(O)CC[N+](=O)[O-] | > 1000 µM
O=C(Nc1ccc(Cl)cc1)c1cc(Cl)ccc1OC(=O)N(c1ccccc1)c1ccccc1 | 250 µM (≈ 119 µg/mL)
O=C(Nc1ccc(C(F)(F)F)cc1)c1cc(Cl)ccc1OC(=O)N(c1ccccc1)c1ccccc1 | 125 µM (≈ 63.9 µg/mL)
CN(C)C(=S)Oc1ccccc1C(=O)Nc1ccccc1 | > 1000 µM
O=C(Nc1ccc(C(F)(F)F)cc1)c1cc(Cl)ccc1O | 2 µM (≈ 0.631 µg/mL)
CN(C(=O)Oc1ccc(Cl)cc1C(=O)Nc1ccc(C(F)(F)F)cc1)c1ccccc1 | 125 µM (≈ 56.1 µg/mL)

system: Mycobacterium avium; experiment: Antimycobacterial activity against Isoniazid, rifampicin, ofloxacin and ethambutol-resistant Mycobacterium avium 330/88 assessed as complete growth inhibition after 21 days; type: functional; conditions: 330/88, 504 h; procedure, shortened: as §2

SMILES | MIC
Nc1ccc(C(=O)O)c(O)c1 [AMINOSALICYLIC ACID] | 125 µM (≈ 19.1 µg/mL)
O=C(O)CC[N+](=O)[O-] | > 1000 µM
O=C(Nc1ccc(Cl)cc1)c1cc(Cl)ccc1OC(=O)N(c1ccccc1)c1ccccc1 | 250 µM (≈ 119 µg/mL)
O=C(Nc1ccc(C(F)(F)F)cc1)c1cc(Cl)ccc1OC(=O)N(c1ccccc1)c1ccccc1 | 250 µM (≈ 128 µg/mL)
CN(C)C(=S)Oc1ccccc1C(=O)Nc1ccccc1 | > 1000 µM
O=C(Nc1ccc(C(F)(F)F)cc1)c1cc(Cl)ccc1O | 8 µM (≈ 2.53 µg/mL)
CN(C(=O)Oc1ccc(Cl)cc1C(=O)Nc1ccc(C(F)(F)F)cc1)c1ccccc1 | 250 µM (≈ 112 µg/mL)

system: not listed separately; experiment: Inhibition of Mycobacterium tuberculosis H37Rv isocitrate lyase assessed as glyoxylate phenyl hydrazone formation at 10 uM; conditions: not given

SMILES | inhibition
Nc1ccc(C(=O)O)c(O)c1 [AMINOSALICYLIC ACID] | 10%
O=C(O)CC[N+](=O)[O-] | 25%
O=C(Nc1ccc(Cl)cc1)c1cc(Cl)ccc1OC(=O)N(c1ccccc1)c1ccccc1 | 20%
O=C(Nc1ccc(C(F)(F)F)cc1)c1cc(Cl)ccc1OC(=O)N(c1ccccc1)c1ccccc1 | 21%
CN(C)C(=S)Oc1ccccc1C(=O)Nc1ccccc1 | 6%
O=C(Nc1ccc(C(F)(F)F)cc1)c1cc(Cl)ccc1O | 6%
CN(C(=O)Oc1ccc(Cl)cc1C(=O)Nc1ccc(C(F)(F)F)cc1)c1ccccc1 | 16%

system: Mycobacterium avium; experiment: Antimycobacterial activity against Isoniazid, rifampicin, ofloxacin and ethambutol-resistant Mycobacterium avium 330/88 assessed as complete growth inhibition after 14 days; type: functional; conditions: 330/88, 336 h; procedure, shortened: as §2

SMILES | MIC
Nc1ccc(C(=O)O)c(O)c1 [AMINOSALICYLIC ACID] | 32 µM (≈ 4.9 µg/mL)
O=C(O)CC[N+](=O)[O-] | > 1000 µM
O=C(Nc1ccc(Cl)cc1)c1cc(Cl)ccc1OC(=O)N(c1ccccc1)c1ccccc1 | 250 µM (≈ 119 µg/mL)
O=C(Nc1ccc(C(F)(F)F)cc1)c1cc(Cl)ccc1OC(=O)N(c1ccccc1)c1ccccc1 | 250 µM (≈ 128 µg/mL)
CN(C)C(=S)Oc1ccccc1C(=O)Nc1ccccc1 | > 1000 µM
O=C(Nc1ccc(C(F)(F)F)cc1)c1cc(Cl)ccc1O | 4 µM (≈ 1.26 µg/mL)
CN(C(=O)Oc1ccc(Cl)cc1C(=O)Nc1ccc(C(F)(F)F)cc1)c1ccccc1 | 250 µM (≈ 112 µg/mL)

system: not listed separately; experiment: Selectivity index, ratio of IC50 for human HepG2 cells to MIC for atypical mycobacteria; conditions: not given
Procedure, shortened: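 Selectivity index = HepG2 IC50 / MIC. HepG2 cells (passage 3–4) grown in Eagle's MEM with 10% FBS, L-glutamine and non-essential amino acids. Compounds added from DMSO, eight concentrations in triplicate, tetrazolium-reduction colorimetric read-out. IC50 is the concentration reducing viability to 50% of control; 10% DMSO as 0% viability.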

SMILES | Selectivity Index
Nc1ccc(C(=O)O)c(O)c1 [AMINOSALICYLIC ACID] | <2.2
O=C(O)CC[N+](=O)[O-] | <0.7

system: Mycobacterium tuberculosis; experiment: Antimycobacterial activity against Mycobacterium tuberculosis H37Rv 331/88 assessed as complete growth inhibition after 14 days; type: functional; conditions: H37Rv 331/88, 336 h; procedure, shortened: as §2

SMILES | MIC
Nc1ccc(C(=O)O)c(O)c1 [AMINOSALICYLIC ACID] | 62.5 µM (≈ 9.57 µg/mL)
O=C(Nc1ccc(Cl)cc1)c1cc(Cl)ccc1OC(=O)N(c1ccccc1)c1ccccc1 | 250 µM (≈ 119 µg/mL)
O=C(Nc1ccc(C(F)(F)F)cc1)c1cc(Cl)ccc1OC(=O)N(c1ccccc1)c1ccccc1 | 125 µM (≈ 63.9 µg/mL)
CN(C)C(=S)Oc1ccccc1C(=O)Nc1ccccc1 | > 1000 µM
O=C(Nc1ccc(C(F)(F)F)cc1)c1cc(Cl)ccc1O | 1 µM (≈ 0.316 µg/mL)
CN(C(=O)Oc1ccc(Cl)cc1C(=O)Nc1ccc(C(F)(F)F)cc1)c1ccccc1 | 125 µM (≈ 56.1 µg/mL)

system: not listed separately; experiment: Selectivity index, ratio of IC50 for human HepG2 cells to MIC for Mycobacterium tuberculosis H37Rv; type: toxicity, cell-based; conditions: read-out: Selectivity Index
Procedure, shortened: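 Selectivity index = HepG2 IC50 / MIC. HepG2 cells (passage 3–4) grown in Eagle's MEM with 10% FBS, L-glutamine and non-essential amino acids. Compounds added from DMSO, eight concentrations in triplicate, tetrazolium-reduction colorimetric read-out.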

SMILES | selectivity ratio
Nc1ccc(C(=O)O)c(O)c1 [AMINOSALICYLIC ACID] | 35.8
O=C(O)CC[N+](=O)[O-] | < 0.7

system: Mycobacterium kansasii; experiment: Antimycobacterial activity against Mycobacterium kansasii 235/80 assessed as complete growth inhibition after 14 days; type: functional; conditions: 235/80, 336 h; procedure, shortened: as §1

SMILES | MIC
Nc1ccc(C(=O)O)c(O)c1 [AMINOSALICYLIC ACID] | 1000 µM (≈ 153 µg/mL)
O=C(O)CC[N+](=O)[O-] | > 1000 µM
O=C(Nc1ccc(Cl)cc1)c1cc(Cl)ccc1OC(=O)N(c1ccccc1)c1ccccc1 | 125 µM (≈ 59.7 µg/mL)
O=C(Nc1ccc(C(F)(F)F)cc1)c1cc(Cl)ccc1OC(=O)N(c1ccccc1)c1ccccc1 | 125 µM (≈ 63.9 µg/mL)
CN(C)C(=S)Oc1ccccc1C(=O)Nc1ccccc1 | > 1000 µM
O=C(Nc1ccc(C(F)(F)F)cc1)c1cc(Cl)ccc1O | 4 µM (≈ 1.26 µg/mL)
CN(C(=O)Oc1ccc(Cl)cc1C(=O)Nc1ccc(C(F)(F)F)cc1)c1ccccc1 | 125 µM (≈ 56.1 µg/mL)

system: Mycobacterium kansasii; experiment: Antimycobacterial activity against Mycobacterium kansasii 235/80 assessed as complete growth inhibition after 21 days; type: functional; conditions: 235/80, 504 h; procedure, shortened: as §1

SMILES | MIC
Nc1ccc(C(=O)O)c(O)c1 [AMINOSALICYLIC ACID] | > 1000 µM
O=C(O)CC[N+](=O)[O-] | > 1000 µM
O=C(Nc1ccc(Cl)cc1)c1cc(Cl)ccc1OC(=O)N(c1ccccc1)c1ccccc1 | 125 µM (≈ 59.7 µg/mL)
O=C(Nc1ccc(C(F)(F)F)cc1)c1cc(Cl)ccc1OC(=O)N(c1ccccc1)c1ccccc1 | 125 µM (≈ 63.9 µg/mL)
CN(C)C(=S)Oc1ccccc1C(=O)Nc1ccccc1 | > 1000 µM
O=C(Nc1ccc(C(F)(F)F)cc1)c1cc(Cl)ccc1O | 4 µM (≈ 1.26 µg/mL)
CN(C(=O)Oc1ccc(Cl)cc1C(=O)Nc1ccc(C(F)(F)F)cc1)c1ccccc1 | 125 µM (≈ 56.1 µg/mL)

system: Mycobacterium kansasii; experiment: Antimycobacterial activity against Mycobacterium kansasii 235/80 assessed as complete growth inhibition after 7 days; type: functional; conditions: 235/80, 168 h; procedure, shortened: as §1

SMILES | MIC
Nc1ccc(C(=O)O)c(O)c1 [AMINOSALICYLIC ACID] | 125 µM (≈ 19.1 µg/mL)
O=C(O)CC[N+](=O)[O-] | > 1000 µM
O=C(Nc1ccc(Cl)cc1)c1cc(Cl)ccc1OC(=O)N(c1ccccc1)c1ccccc1 | 32 µM (≈ 15.3 µg/mL)
O=C(Nc1ccc(C(F)(F)F)cc1)c1cc(Cl)ccc1OC(=O)N(c1ccccc1)c1ccccc1 | 125 µM (≈ 63.9 µg/mL)
CN(C)C(=S)Oc1ccccc1C(=O)Nc1ccccc1 | > 1000 µM
O=C(Nc1ccc(C(F)(F)F)cc1)c1cc(Cl)ccc1O | 2 µM (≈ 0.631 µg/mL)
CN(C(=O)Oc1ccc(Cl)cc1C(=O)Nc1ccc(C(F)(F)F)cc1)c1ccccc1 | 125 µM (≈ 56.1 µg/mL)

system: Mycobacterium kansasii; experiment: Antimycobacterial activity against clinical isolate Mycobacterium kansasii 6509/96 assessed as complete growth inhibition after 14 days; type: functional; conditions: 6509/96, 336 h; procedure, shortened: as §1

SMILES | MIC
Nc1ccc(C(=O)O)c(O)c1 [AMINOSALICYLIC ACID] | 125 µM (≈ 19.1 µg/mL)
O=C(O)CC[N+](=O)[O-] | > 1000 µM
O=C(Nc1ccc(Cl)cc1)c1cc(Cl)ccc1OC(=O)N(c1ccccc1)c1ccccc1 | 62.5 µM (≈ 29.8 µg/mL)
O=C(Nc1ccc(C(F)(F)F)cc1)c1cc(Cl)ccc1OC(=O)N(c1ccccc1)c1ccccc1 | 125 µM (≈ 63.9 µg/mL)
CN(C)C(=S)Oc1ccccc1C(=O)Nc1ccccc1 | > 1000 µM
O=C(Nc1ccc(C(F)(F)F)cc1)c1cc(Cl)ccc1O | 4 µM (≈ 1.26 µg/mL)
CN(C(=O)Oc1ccc(Cl)cc1C(=O)Nc1ccc(C(F)(F)F)cc1)c1ccccc1 | 125 µM (≈ 56.1 µg/mL)

system: HepG2; experiment: Cytotoxicity against human HepG2 cells assessed as reduction in cell viability after 24 hrs by MTS assay; type: cell-based; conditions: HepG2, 24 h
Procedure, shortened: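 HepG2 hepatocellular carcinoma cells (passage 3–4) were grown in Eagle's MEM with 10% FBS, 1% L-glutamine and non-essential amino acids. Compounds were added from DMSO at eight concentrations in triplicate, with 10% DMSO as the 0% viability control. Viability was read by tetrazolium salt reduction (CellTiter 96 AQueous One). IC50 is the concentration reducing viability to 50% of control.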

SMILES | IC50
Nc1ccc(C(=O)O)c(O)c1 [AMINOSALICYLIC ACID] | 2240 µM
O=C(O)CC[N+](=O)[O-] | 692 µM
O=C(Nc1ccc(Cl)cc1)c1cc(Cl)ccc1OC(=O)N(c1ccccc1)c1ccccc1 | > 100 µM
O=C(Nc1ccc(C(F)(F)F)cc1)c1cc(Cl)ccc1OC(=O)N(c1ccccc1)c1ccccc1 | > 100 µM
CN(C)C(=S)Oc1ccccc1C(=O)Nc1ccccc1 | > 500 µM
O=C(Nc1ccc(C(F)(F)F)cc1)c1cc(Cl)ccc1O | 0.36 µM
CN(C(=O)Oc1ccc(Cl)cc1C(=O)Nc1ccc(C(F)(F)F)cc1)c1ccccc1 | > 100 µM
